# SIAE primary = inhibitors of human sialic acid acetylesterase SIAE; Q9HAT2; SIAE FP-Rh probe binding, fluorescence polarization; inhibition, % at 9.66 µM; 0.69% of 370,000 active; AID 1053197;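 active means inhibition above a cutoff: mean of compounds within the control limits plus 3 SD of those, cut at about 17% in these data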;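 further: 0% = plate median of compound wells and 100% = probe without SIAE protein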
# PRMT1 FP inh = PRMT1 (human) inhibition, primary screen; Q99873; recombinant PRMT1, activity-based probe fluorescence polarization; inhibition, % at 2.79 µM; 1.3% of 370,000 active; AID 652257;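 active means inhibition above about 21% made by adding two undisclosed values, limit read from the data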
# ABHD4 inh = inhibits mouse alpha/beta hydrolase domain 4; Q8VD66; purified mABHD4, FP-Rh probe fluorescence polarization; inhibition, % at 8.92 µM; 0.54% of 370,000 active; AID 720543;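 active means inhibition exceeding the mean over every tested compound plus 3 SD, cut at about 30% in these data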;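 further: 0% = plate median of compound wells and 100% = S159A mutant with DMSO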
# Target sequence (Q8VD66 whole entry, looked up, the tested form may be a part): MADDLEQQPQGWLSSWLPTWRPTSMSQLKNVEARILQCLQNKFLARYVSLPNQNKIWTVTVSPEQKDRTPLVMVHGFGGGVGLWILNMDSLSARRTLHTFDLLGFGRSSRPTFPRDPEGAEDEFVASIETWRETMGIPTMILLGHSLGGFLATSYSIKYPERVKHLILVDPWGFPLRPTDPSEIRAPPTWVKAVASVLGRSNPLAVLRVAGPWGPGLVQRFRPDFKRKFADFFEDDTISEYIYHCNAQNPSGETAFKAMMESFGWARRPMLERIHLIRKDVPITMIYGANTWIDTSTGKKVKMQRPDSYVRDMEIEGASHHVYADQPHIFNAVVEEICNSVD
#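 Assay system: wild-type mouse ABHD4 protein; compound: single nominal dose of 8.92 µM, 0.89% DMSO final; schedule: 45 min + 60 min at 25 °C; measured by: FP readout, ex 525 nm / em 598 nm; evaluation: % inhibition of FP-Rh probe binding versus controls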
# rCAG binder = r(CAG) repeat RNA binding; AID 651821; TO-PRO-1 dye displacement fluorescence; inhibition, % at 3 µM; 1.3% of 370,000 active;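 active means inhibition above the plate cutoff, the mean of all test compounds on that plate plus 3 SD, cut at about 35% in these data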;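 further: 0% = DMSO alone and 100% = 100 µM mitoxantrone as full dye displacement; higher means more dye released from RNA so lower well fluorescence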
# TCR-CD3 inh = inhibitors of human TCR-CD3 interaction. TAMRA-labeled TCR probe fluorescence, biochemical. inhibition, % at 9.4 µM. 0.37% of 360,000 active. AID 651800; in the data active means inhibition above about 19%;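 further: recombinant mutant TCR 2C K166C tagged with TAMRA read by polarization; 0% = receptor in buffer alone and 100% = receptor with positive control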
# rCAG binder conf = r(CAG) RNA repeat binding, confirmation; TO-PRO-1 dye displacement fluorescence; shares compounds with rCAG binder; inhibition, % at 3 µM; 70% of 4,300 active; AID 652065;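 active means inhibition above a per-plate cutoff, the mean inhibition of sample wells plus 3 SD, cut at about 35% in these data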;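 further: loss of TO-PRO-1 fluorescence as compound displaces dye from 1x1 AA loop RNA; 0% = DMSO only wells and 100% = 100 µM mitoxantrone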
# dCAG dye counter = DNA CAG dye complex inhibition counter-screen. shares compounds with rCAG binder. d(CAG) DNA oligo TO-PRO-1 dye displacement, fluorescence. inhibition, % at 3 µM. 94% of 4,300 active. AID 652068;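 active means inhibition above its plate's cutoff, the mean test-well inhibition plus 3 SD, cut at about 4.8% in these data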;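 further: 0% = DNA dye mix with DMSO and 100% = 100 µM mitoxantrone; hits displace the dye from DNA and so lower well fluorescence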
# DNA CAG DR = DNA CAG dye complex inhibition, dose response counter-screen | shares compounds with rCAG binder | DNA CAG/GTC duplex TO-PRO-1 dye displacement fluorescence | IC50, µM | 20% of 250 active | AID 686960; in the data active means IC50 below about 10 µM
# Starred values were filed as active, the others as inactive; nt = no result given. An excerpt weighted towards active compounds, which were near 3.3% of everything screened.
SMILES,SIAE primary,PRMT1 FP inh,ABHD4 inh,rCAG binder,TCR-CD3 inh,rCAG binder conf,dCAG dye counter,others
CCOC(=O)[C@@]12CCCC3=C1N(CCC3)C(=O)[C@H]2CC(=O)NCc1ccc(C)o1,5,2,2,2,nt,nt,nt,
O=C(O)COc1ccccc1C=NNc1ccc([N+](=O)[O-])cc1S(=O)(=O)Nc1ccc(Cl)cc1,-12,13,5,88*,-2,91*,69*,
CCc1ccc([C@@H]2CC=C(C(=O)O)[C@H](c3ccccc3)N2S(=O)(=O)c2ccc(C)cc2)cc1,0,-4,-3,76*,6,67*,27*,
CCCc1cc2c(OC(=O)CC)c(-c3ccc(C(=O)OCC)o3)c(=O)oc2cc1OC,-2,5,14,38*,-9,33,6.8*,
COc1ccc(/C=C2/S/C(=N/S(=O)(=O)Cc3ccccc3)NC2=O)cc1OC,-15,4,-15,53*,-5,44*,12*,
O=C(O)c1cccc(S(=O)(=O)N2CCCC(c3nc4c(nnn4Cc4ccccc4Cl)c(=O)[nH]3)C2)c1 (stereo unspecified),-4,-1,10,43*,7,30,9.3*,
[N-]=[N+]=NC(c1ccccc1)c1nc2ccccc2[nH]c1=O (stereo unspecified),1,2,0,44*,-1,4,3,
O=C1N/C(=N\S(=O)(=O)Cc2ccccc2)S/C1=C/c1cccc([N+](=O)[O-])c1,-10,3,-4,81*,-3,69*,28*,
CC1CC(C)CN(C(=O)c2nn(C)c3c2CSc2ccccc2-3)C1 (stereo unspecified),5,2,2,1,6,nt,nt,
CCOc1ccccc1NC(=O)CN1CCc2ccccc2C1,1,1,3,-4,6,nt,nt,
COc1cccc(NC(=O)CCC(=O)Nc2cccc(OC)c2)c1,-6,-1,-2,-2,2,nt,nt,
COc1ccc(Br)cc1/C=c1\sc2nc(-c3ccco3)nn2c1=O,-11,11,-8,46*,13,42*,21*,
CC(C)=CCc1c2c(c3occ(-c4ccc(O)c(O)c4)c(=O)c3c1O)C=CC(C)(C)O2,-32,5,2,47*,2,43*,28*,
C=CCOC/C=C/C#CCN(Cc1ccc(OC)cc1OC)C(=O)Nc1ccccc1,4,0,-12,-1,nt,nt,nt,
CCOc1ccc2nc(NS(=O)(=O)c3ccc4c(c3)n(C)c(=O)n4C)sc2c1,4,1,14,44*,4,26,8.3*,
Cc1ccc2nc(N/C(=N/S(=O)(=O)c3ccc(F)cc3F)c3ccccc3)sc2c1,-5,6,-45,46*,-8,48*,14*,
COc1cc(/C=N/Nc2ccc(Cl)c(C(=O)O)c2)ccc1OC(=O)c1ccccc1F,9,5,16,66*,-1,80*,47*,
Cc1cc(/C=N/NC(=O)C(O)(c2ccccc2)c2ccccc2)c(C)n1-c1ccc(C(=O)O)cc1,-4,0,25,35*,6,28,12*,
CC1CN(S(=O)(=O)c2ccc(C(=O)Nc3nccs3)cc2)CC(C)O1 (stereo unspecified),9,-7,-2,-1,6,nt,nt,
Oc1c(CN2CCN(c3ccccc3)CC2)cc(Br)c2cccnc12,6,0,15,1,6,nt,nt,
COc1ccc(Cc2nnc(NS(=O)(=O)c3ccc(NC(C)=O)cc3)s2)cc1,-2,-1,2,14,-4,nt,nt,
CSCCC(=O)N1CCC(CCC(=O)NC2CC2)CC1,-5,-1,-3,-2,0,nt,nt,
CCCCCc1c2c(cc(O)c1C(=O)O)OC(=O)c1cc(C(=O)CCCC)c(OC)cc1O2,-35,1,-100,87*,3,88*,61*,
COc1cc(NS(=O)(=O)c2ccc(NC(=O)COc3ccccc3C)cc2)nc(OC)n1,-6,4,8,45*,0,32,13*,
CCCCN1CC(C(=O)NCc2ccc(C)cc2)CC1=O (stereo unspecified),0,2,-6,46*,-6,0,-1,
SMILES,SIAE primary,PRMT1 FP inh,ABHD4 inh,rCAG binder,TCR-CD3 inh,rCAG binder conf,dCAG dye counter,others
O=C1c2ccccc2C(=O)N1c1nccs1,2,2,3,1,-2,nt,nt,
COc1cccc(C2C(C(=O)c3cc4ccccc4o3)=C(O)C(=O)N2c2cc(C)on2)c1 (stereo unspecified),-2,5,-3,48*,-6,52*,18*,
COc1ccc(Cl)cc1Nc1nc(Cl)nc(NCCO)n1,5,-1,-4,4,-6,nt,nt,
Cn1c(COc2ccccc2)nnc1SCC(=O)Nc1ccc(S(=O)(=O)Nc2nccs2)cc1,-3,-1,-2,49*,nt,47*,18*,
CCCCCn1nnnc1C1(C)CN(S(C)(=O)=O)CC(=O)N1Cc1ccco1 (stereo unspecified),-5,1,3,2,nt,nt,nt,
COC(=O)C1=C(C)N(C)C(=O)NC1c1cc2c(cc1[N+](=O)[O-])OCO2 (stereo unspecified),5,10,9,3,16,nt,nt,
COc1cc(NS(=O)(=O)c2ccc(Nc3nc(-c4cccc([N+](=O)[O-])c4)cs3)cc2)nc(OC)n1,9,3,-1,95*,-4,90*,64*,
COc1ccc(-n2c(-c3ccccc3)nc(=S)c3c2CCCC3)cc1,0,0,-2,1,-1,nt,nt,
CCc1ccccc1N=C1S/C(=C/c2ccccc2OCC(=O)N2CCOCC2)C(=O)N1C,-1,1,-10,11,-7,nt,nt,
C/C(=N\NC(=O)c1cccc(S(=O)(=O)Nc2ccccc2Cl)c1)c1ccc(-n2ccnc2)cc1,-6,1,-21,40*,-5,45*,14*,
COc1cccc(C(=O)Oc2ccc(/C=N/Nc3ccc(C(=O)O)cc3)cc2OC)c1,9,8,13,70*,2,67*,25*,
O=C(CSc1nnc(-c2cnccn2)n1-c1ccccc1)c1ccccc1Br,4,-1,-3,8,nt,nt,nt,
Nn1c(SCC(=O)Nc2ccccc2C(F)(F)F)nncc1=O,3,4,3,2,8,nt,nt,
COC(=O)[C@]12C[C@H](CC(=O)NCC3CCCCC3)C(=O)N(Cc3ccco3)C1=C[C@H](COCc1ccccc1)O[C@@H]2C,6,7,4,6,nt,nt,nt,
